# Measurements collected from several papers.
# Target: Mitogen-activated protein kinase kinase kinase 20 (MAP3K20, Homo sapiens, UniProt Q9NYL2)
SMILES,test,conditions,measurement,result
CC(C)(O)[C@H]1CC[C@H](Nc2ccc3ncc(-c4cccc(C(F)(F)F)c4)n3n2)CC1,"enzyme activity, inhibitor",1 µM,remaining activity,75.7%
CSc1cccnc1N1CCN(Cc2nc3ccccc3[nH]2)CC1,"cell-free assay, competition with immobilised ligand",1 µM,remaining binding,100%
CC1(C)NC(=O)c2[nH]c3c(Cl)c(Cl)ccc3c2C1C#N (centres unmarked),"thermal stability, DSF",10 µM,ΔTm,0.6 °C
COc1ccc2c(O[C@@H]3C[C@H]4C(=O)N[C@]5(C(=O)O)CC5/C=C\CCCCC[C@H](NC(=O)OC5CCCC5)C(=O)N4C3)cc(-c3csc(NC(=O)C(C)C)n3)nc2c1C (some centres unmarked),"cell-free assay, competition with immobilised ligand",1 µM,remaining binding,83%
Cn1c2c(c3ccc(Cl)c(Cl)c31)C(C#N)C1(CCNCC1)NC2=O (racemic),"thermal stability, DSF",10 µM,ΔTm,0 °C
CO[C@H]1CC[C@H](CNc2ccc(S(=O)(=O)NC(=O)c3ccc(N4CCN(CC5=C(c6ccc(Cl)cc6)CC(C)(C)CC5)CC4)cc3Oc3cnc4[nH]ccc4c3)cc2[N+](=O)[O-])CC1,"cell-free assay, competition with immobilised ligand",1 µM,remaining binding,100%
O=C1NC(=O)c2cc(Nc3ccc(F)cc3)c(Nc3ccc(F)cc3)cc21,cell-free assay,0.5 µM,remaining signal,94.5%
c1ccc(CNc2nc(N3CCOc4ccccc43)nc3c2CCCC3)cc1,"target engagement in cells, inhibitor, chemoproteomics",20 mM,inhibition,-6.3%
Cc1sc(C(=O)NC2COC2)cc1-n1cc(NC(=O)Nc2c(F)cccc2Cl)cn1,"enzyme activity, inhibitor",10 µM,remaining activity,89.9%
CC(C)(C)c1nc(-c2cccc(NS(=O)(=O)c3c(F)cccc3F)c2F)c(-c2ccnc(N)n2)s1,"enzyme activity, inhibitor, radiometric",1 µM,remaining activity,101%
CC1=C(C#N)C(c2ccc3c(c2)c(NC(=O)c2ccccc2C)nn3C)C(C#N)=C(C)N1,"cell-free assay, competition with immobilised ligand",1 µM,remaining binding,100%
Cn1c2c(Cl)c(Cl)ccc2c2cc(N)[nH]c(=O)c21,"thermal stability, DSF",10 µM,ΔTm,0.6 °C
Nc1c(C(=O)NCc2ccc(C(=O)NCCCC3CCCCC3)cc2)cnn1-c1ccccc1,"binding, competition with immobilised ligand",1 µM,remaining binding,42%
Cc1ccc(C(=O)Nc2ccc(CN3CCN(C)CC3)c(C(F)(F)F)c2)cc1C#Cc1cnc2cccnn12,"enzyme activity, inhibitor",23.5 nM,remaining activity,2.9%
Cn1c2c(Cl)c(Cl)ccc2c2cn[nH]c(=O)c21,"thermal stability, DSF",10 µM,ΔTm,0.4 °C
COc1cc2c(N3CCN(C(=O)Nc4ccc(OC(C)C)cc4)CC3)ncnc2cc1OCCCN1CCCCC1,cell-free assay,0.5 µM,remaining signal,99.7%
Nc1ncnc2c1ncn2[C@@H]1O[C@H](COP(=O)(O)OP(=O)(O)OP(=O)(O)O)[C@@H](O)[C@H]1O,"enzyme activity, substrate, mass spectrometry",,Km,140 µM
CN1CC(Oc2cnc(C#N)cc2-c2ccn3nc(NC(=O)C4CC4)cc3c2)C1,"enzyme activity, inhibitor",1 µM,inhibition,12%
CC(=O)c1c(NS(C)(=O)=O)c2cc(-c3ccc(Cl)cc3)c(-c3ccc(Cl)cc3Cl)nc2n(C)c1=O,"cell-free assay, competition with immobilised ligand",1 µM,remaining binding,92%
CCOc1cc(-c2nncn2C)ccc1Nc1ncc2cc(C)nc(NCC(C)(C)C)c2n1,"cell-free assay, TR-FRET",1 µM,inhibition,≤ 15%
O=C(Nc1cnn(-c2csc(C(=O)NC3COC3)c2)c1)Nc1c(F)cccc1Cl,"enzyme activity, inhibitor",5 µM,remaining activity,90.4%
Cc1ccc(NC(=O)c2ccc(CN3CCN(C)CC3)cc2)cc1Nc1nc(-c2cccnc2)cs1,cell-free assay,0.5 µM,remaining signal,86.8%
N#CC1c2c([nH]c3c(Cl)c(Cl)ccc23)C(=O)NC12CCCCC2 (racemic),"thermal stability, DSF",10 µM,ΔTm,-0.3 °C
CN(c1ccnc(CNc2nc(Nc3ccc4c(c3)CC(=O)N4)ncc2C(F)(F)F)n1)S(C)(=O)=O,"cell-free assay, competition with immobilised ligand",1 µM,remaining binding,100%
Cn1c2c(c3ccc(Cl)c(Cl)c31)C(C#N)C1(CCCC1)NC2=O (centres unmarked),"thermal stability, DSF",10 µM,ΔTm,-0.1 °C
CNC(=O)c1cc(Oc2ccc(NC(=O)Nc3ccc(Cl)c(C(F)(F)F)c3)cc2)ccn1,cell-free assay,0.5 µM,remaining signal,16.7%
